A1 apoptosis 2: A1 inhibitors via caspase activation, primary screen, cell-based, luminescence, HTS, two replicates | MEF A1-2A-BIM cells, caspase-Glo luminescence, 3 h; percent of clofoctol response, DMSO zero | 24,000 tested, under 10 active | caspase activation, % (no concentration beside the values); in the data active means caspase activation above about 5.9%; inconclusive means no clear call, values can overlap the other calls; inactive means below about 2.2%
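Test system – A1-2A-BIM-expressing MEF cells · Input – 2500 cells/well · Medium – RPMI-1640 growth medium with 10% FBS · Compound dosing – 50 nL pinned compound · Timing – 3 h compound exposure at 37 °C · Technique – Caspase-Glo luminescence (DEVD substrate) · Evaluation – Caspase-3/7 activity from luminescence increase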
INS-1E ATP HTS: protection of INS-1E cells from cytokine death, primary screen, ATP luminescence, single point | INS-1E cytokine-induced death, 48 h; normalised: neutral wells 0, positive control 100 | protection from cytokine-induced ATP loss, % at 10 µM | 0.1% of 20,000 active | AID 488910, 2010;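 active means mean replicate protection from cytokine-induced ATP loss at least 50% and at least 75% of replicates each reaching 50%; inconclusive means meets only one of the two criteria, mean or replicate share; inactive means fails both the mean and replicate share criteria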
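Assay system: INS-1E rat cells / Quantity: 8000 cells per well / Medium: RPMI without phenol red, 5% FBS / Probe or stimulus: three-cytokine cocktail (IFN-γ, TNF-α, IL-1β) / Dosing: one compound concentration, pin transfer / Timing: 48 h co-treatment, 10 min post-lysis read / Technique: CellTiter-Glo luminescence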
T cruzi intra: inhibitors of intracellular Trypanosoma cruzi, primary screen, cell-based, plate reader, single point, set 2 | intracellular Trypanosoma cruzi in host cells | activity score (inhibition), % at 5.01 µM | 4.9% of 22,000 active; in the data active means activity score above about 55%; inconclusive means no clear call, values can overlap the other calls;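 further: parasites and compound incubated about four days before reading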
Large screens that a line does not name were inactive. Many of the other results were omitted from the sample, so hits are more common in it than they were.

CC1(C)COC(CCC/C=N/NC(=O)CCCCCC(=O)O)OC1	none (no result: A1 apoptosis 2)
O=C(N/N=C/c1ccc(N2CCCC2)cc1)c1ccccc1O	none (no result: A1 apoptosis 2)
C[C@@H]1CCCCO[C@@H](CN(C)C(=O)Nc2ccc(C(F)(F)F)cc2)[C@@H](C)CN([C@H](C)CO)C(=O)c2cc(NC(=O)Nc3ccc4c(c3)OCO4)ccc2O1	T cruzi intra 67
C[C@@H]1CN([C@@H](C)CO)C(=O)c2cc(NS(=O)(=O)c3ccccc3)ccc2O[C@H]1CN(C)Cc1ccc(C(F)(F)F)cc1	none (no result: A1 apoptosis 2)
CC(C)(C)OC(=O)Nc1cccc(/C=N/NC(=O)CCCCC(=O)NO)c1	none (no result: A1 apoptosis 2)
O=C(N/N=C/c1cccc(B(O)O)c1)c1ccccn1	none
C[C@H](CO)N1C[C@H](C)[C@H](CN(C)S(=O)(=O)c2cccc(F)c2)Oc2ncc(-c3cccc(C(F)(F)F)c3)cc2C1=O	T cruzi intra 59 (no result: A1 apoptosis 2, INS-1E ATP HTS)
O=C(CCCCC(=O)N/N=C/c1cccc(Oc2ccccc2)c1)NO	INS-1E ATP HTS 79
C[C@@H]1CN([C@@H](C)CO)C(=O)Cc2cc(NC(=O)Nc3ccc4c(c3)OCO4)ccc2O[C@@H]1CN(C)Cc1ccc(-c2ccccc2)cc1	T cruzi intra 64
O=C(CCCCCCC(=O)Nc1ccccc1O)N/N=C/c1ccc(-c2ccccc2)cc1	none
C[C@@H]1CN([C@@H](C)CO)C(=O)c2cccc(NC(=O)Nc3ccc(C(F)(F)F)cc3)c2O[C@H]1CN(C)S(=O)(=O)c1cccs1	T cruzi intra 78.7
COc1ccc(S(=O)(=O)Nc2ccc3c(c2)C(=O)N([C@H](C)CO)C[C@H](C)[C@H](CN(C)Cc2ccc(Cl)c(Cl)c2)OCCCC[C@@H](C)O3)cc1	T cruzi intra 57.5 (no result: A1 apoptosis 2)
COc1cc(Cl)c(/C=N/NC(=O)c2ccc(C(=O)NO)cc2)c(Cl)c1OC	none
COc1ccc(NC(=O)Nc2ccc3c(c2)CC(=O)N([C@H](C)CO)C[C@@H](C)[C@@H](CN(C)Cc2ccc(Cl)c(Cl)c2)O3)cc1	T cruzi intra 74
C[C@H](CO)N1C[C@H](C)[C@@H](CN(C)Cc2ccc(C(=O)O)cc2)Oc2c(NC(=O)Nc3ccc(C(F)(F)F)cc3)cccc2C1=O	none
C[C@H](CO)N1C[C@H](C)[C@@H](CN(C)Cc2ccc(-c3ccccc3)cc2)Oc2ccc(NC(=O)Nc3ccc(F)cc3)cc2CC1=O	none (no result: INS-1E ATP HTS, T cruzi intra)
C[C@@H]1CN([C@@H](C)CO)C(=O)c2cccc(NC(=O)Nc3ccc(C(F)(F)F)cc3)c2O[C@H]1CN(C)C(=O)Nc1ccc(C(F)(F)F)cc1	T cruzi intra 72
COc1ccc(S(=O)(=O)N(C)C[C@H]2Oc3ccc(NS(=O)(=O)c4ccc(Cl)cc4)cc3CC(=O)N([C@H](C)CO)C[C@H]2C)cc1	T cruzi intra 67 (no result: A1 apoptosis 2)
C=CCN1CCc2cc(OC)c(OC)cc2C1C#Cc1ccccc1 (stereo not drawn)	none (no result: INS-1E ATP HTS, T cruzi intra)
C[C@@H]1CN([C@H](C)CO)C(=O)c2cccc(NC(=O)NC3CCCCC3)c2O[C@@H]1CN(C)Cc1ccc(Oc2ccccc2)cc1	T cruzi intra 64
C[C@H]1CN([C@@H](C)CO)C(=O)Cc2cc(NC(=O)Nc3ccc4c(c3)OCO4)ccc2O[C@@H]1CN(C)Cc1ccccc1	none (no result: A1 apoptosis 2)
C[C@@H]1CN([C@H](C)CO)C(=O)c2cccc(NC(=O)Nc3ccc4c(c3)OCO4)c2O[C@@H]1CN(C)Cc1ccc(Oc2ccccc2)cc1	none (no result: A1 apoptosis 2)
C[C@@H]1CN([C@H](C)CO)C(=O)c2cccc(NC(=O)Nc3ccccc3)c2O[C@H]1CN(C)Cc1ccc(Oc2ccccc2)cc1	none
C[C@H]1CN([C@@H](C)CO)C(=O)Cc2cc(NC(=O)Nc3ccc4c(c3)OCO4)ccc2O[C@H]1CN(C)Cc1ccc(-c2ccccc2)cc1	T cruzi intra 76 (no result: A1 apoptosis 2)
C[C@@H]1CN([C@H](C)CO)C(=O)c2cccc(NC(=O)NC3CCCCC3)c2O[C@H]1CN(C)Cc1ccc(Oc2ccccc2)cc1	T cruzi intra 61 (no result: A1 apoptosis 2)
COc1cc2c(cc1OC)CN(C(=O)[C@H]1[C@@H]3C(=O)O[C@@H](c4ccccc4)[C@@H](c4ccccc4)N3[C@@H](c3ccc(O)cc3)[C@]13C(=O)Nc1ccc(C#CC4=CCCCC4)cc13)CC2	none (no result: INS-1E ATP HTS, T cruzi intra)
C[C@H](CO)N1C[C@H](C)[C@@H](CN(C)Cc2ccc3c(c2)OCO3)Oc2ccc(NC(=O)C3CCCCC3)cc2CC1=O	none (no result: INS-1E ATP HTS, T cruzi intra)
COC(=O)CCCCCCC(=O)N/N=C/c1cccc(C(=O)O)c1	none
NC(=O)COc1ccc(/C=N/NC(=O)CCCCCCC(=O)NO)cc1	none (no result: INS-1E ATP HTS, T cruzi intra)
CO[C@H]1O[C@H](CO)[C@@H](OC(=O)Nc2ccc3c(c2)OCO3)[C@H](OC(=O)Nc2ccccc2)[C@@H]1OC(=O)Nc1ccccc1	none (no result: INS-1E ATP HTS, T cruzi intra)
C[C@@H]1CN([C@H](C)CO)C(=O)c2cccc(NC(=O)c3cnccn3)c2O[C@@H]1CN(C)S(=O)(=O)c1cccs1	none (no result: A1 apoptosis 2)
Cc1ccccc1/C=N/NC(=O)CCCCCC(=O)O	none
C=CCNC(=O)[C@@H]1[C@H]2C(=O)O[C@H](c3ccccc3)[C@H](c3ccccc3)N2[C@H](c2ccc(OCCO)cc2)[C@@]12C(=O)Nc1ccc(C#CC3(O)CCCCCC3)cc12	none (no result: INS-1E ATP HTS, T cruzi intra)
COC(=O)CCCCCCC(=O)N/N=C/c1ccc(OC)c(O)c1	none
Cc1cccc(CN(C)C[C@@H]2Oc3ncc(-c4cccc(C(F)(F)F)c4)cc3C(=O)N([C@H](C)CO)C[C@@H]2C)c1	T cruzi intra 63.4 (no result: A1 apoptosis 2, INS-1E ATP HTS)
C[C@H](CO)N1C[C@H](C)[C@H](CN(C)C)Oc2c(NC(=O)CCCCCC(=O)Nc3ccccc3N)cccc2C1=O	none
C[C@H](CO)N1C[C@H](C)[C@@H](CN(C)Cc2ccc3c(c2)OCO3)Oc2ccc(NS(=O)(=O)c3ccc(F)cc3)cc2C1=O	T cruzi intra 59
C[C@@H]1CN([C@H](C)CO)C(=O)c2cccc(NC(=O)NC3CCCCC3)c2O[C@H]1CN(C)Cc1ccccc1	none
O=C1CS(=O)(=O)C(c2ccccc2)N1c1ccccc1 (stereo not drawn)	none (no result: INS-1E ATP HTS, T cruzi intra)
O=C(CCCCCCC(=O)Nc1ccccc1O)N/N=C/c1ccc2c(c1)CCO2	none
C[C@@H]1CN([C@H](C)CO)C(=O)c2cc(NC(=O)Nc3cccc4ccccc34)ccc2O[C@@H]1CN(C)Cc1ccc(Oc2ccccc2)cc1	none (no result: A1 apoptosis 2)
C[C@@H]1CN([C@@H](C)CO)C(=O)c2cc(NS(=O)(=O)c3ccc(F)cc3)ccc2O[C@@H]1CN(C)Cc1ccc(C(F)(F)F)cc1	T cruzi intra inconclusive
COc1ccc(S(=O)(=O)Nc2ccc3c(c2)CC(=O)N([C@H](C)CO)C[C@@H](C)[C@@H](CN(C)Cc2ccc(C(F)(F)F)cc2)O3)cc1	T cruzi intra 65

High-throughput results deposited in PubChem BioAssay by Broad Institute.
